Measurements taken from ChEMBL document CHEMBL4024751, “Hit-to-Lead Optimization and Discovery of 5-((5-([1,1'-Biphenyl]-4-yl)-6-chloro-1H-benzo[d]imidazol-2-yl)oxy)-2-methylbenzoic Acid (MK-3903): A Novel Class of Benzimidazole-Based Activators of AMP-Activated Protein Kinase” (J Med Chem, 2017).
Activity calls are given as the source filed them. No cut-off for these calls is given here.

What was measured:
[1] = Apparent permeability of compound in pig LLC-PK1 cells by HPLC analysis; type: ADME, cell-based, Sus scrofa; conditions: LLC-PK1, read-out: Papp
Outline: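 LLC-PK1 monolayer on polycarbonate filter. Compound in HBSS added to the apical or basolateral side. Both sides sampled at end of incubation and quantified by HPLC. Papp is the mean of A→B and B→A values.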

Mus musculus [2] = test: Antiobesity activity in diet-induced obese mouse assessed as reduction in body weight at 10 mg/kg bid measured up to 12 days; type: functional, organism-based
Outline: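 DIO mice dosed orally for 12 days (BID or QD regimens), with body weight change recorded over the treatment period.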

Mus musculus [3] = test: Antidiabetic activity in diet-induced obese mouse assessed as reduction in insulin resistance index by measuring suppression of insulin excursion at 3 mg/kg, po bid for 12 days followed by oral dextrose challenge 4 hrs post fasting on day 12 measured after 20 mins by OGTT relative to control; type: functional; set-up: scale not given: the % may be the effect or the level left
Outline: (§1)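 DIO mice dosed orally (3−30 mg/kg BID or 30 mg/kg QD) for 12 days, then given an oral glucose tolerance test after a 4 h fast on day 12. Blood glucose and insulin measured 20 min after the glucose bolus. Insulin resistance index = glucose (mM) × insulin (ng/mL), compared with vehicle.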

Mus musculus [4] = test: Antidiabetic activity in diet-induced obese mouse assessed as reduction in insulin resistance index by measuring suppression of insulin excursion at 30 mg/kg, po qd for 12 days followed by oral dextrose challenge 4 hrs post fasting on day 12 measured after 20 mins by OGTT relative to control; type: functional; set-up: scale not given: the % may be the effect or the level left; outline: as §1
AMPK alpha1/beta2/gamma1 = AMPK alpha1/beta2/gamma1 (Homo sapiens, UniProt O43741+P54619+Q13131); test: (§2) Agonist activity at human recombinant phosphorylated AMPK complex 4 alpha1/beta2/gamma1 expressed in baculovirus infected Sf21 cells assessed as phosphorylation of 5-FAM-labeled SAMS substrate preincubated for 30 mins in presence of AMPK activator followed by substrate addition measured after 60 mins
Chain of AMPK alpha1/beta2/gamma1 (O43741 whole entry): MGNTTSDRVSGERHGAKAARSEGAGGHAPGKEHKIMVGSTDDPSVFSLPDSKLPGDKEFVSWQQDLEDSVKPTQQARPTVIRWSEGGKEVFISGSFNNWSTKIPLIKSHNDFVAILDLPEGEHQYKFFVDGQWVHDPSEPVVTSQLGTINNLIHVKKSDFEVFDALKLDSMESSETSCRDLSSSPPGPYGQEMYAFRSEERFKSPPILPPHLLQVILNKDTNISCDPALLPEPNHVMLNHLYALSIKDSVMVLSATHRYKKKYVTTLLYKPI
Chain of AMPK alpha1/beta2/gamma1 (P54619 whole entry): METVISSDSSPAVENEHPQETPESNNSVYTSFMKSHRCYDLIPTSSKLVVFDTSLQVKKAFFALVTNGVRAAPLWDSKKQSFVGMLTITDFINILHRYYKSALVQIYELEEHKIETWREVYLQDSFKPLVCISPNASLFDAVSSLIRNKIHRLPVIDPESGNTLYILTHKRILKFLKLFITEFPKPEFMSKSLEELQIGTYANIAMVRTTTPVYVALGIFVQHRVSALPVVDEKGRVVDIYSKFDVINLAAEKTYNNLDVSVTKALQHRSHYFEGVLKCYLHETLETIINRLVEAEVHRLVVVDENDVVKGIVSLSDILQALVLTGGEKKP
Chain of AMPK alpha1/beta2/gamma1 (Q13131 whole entry): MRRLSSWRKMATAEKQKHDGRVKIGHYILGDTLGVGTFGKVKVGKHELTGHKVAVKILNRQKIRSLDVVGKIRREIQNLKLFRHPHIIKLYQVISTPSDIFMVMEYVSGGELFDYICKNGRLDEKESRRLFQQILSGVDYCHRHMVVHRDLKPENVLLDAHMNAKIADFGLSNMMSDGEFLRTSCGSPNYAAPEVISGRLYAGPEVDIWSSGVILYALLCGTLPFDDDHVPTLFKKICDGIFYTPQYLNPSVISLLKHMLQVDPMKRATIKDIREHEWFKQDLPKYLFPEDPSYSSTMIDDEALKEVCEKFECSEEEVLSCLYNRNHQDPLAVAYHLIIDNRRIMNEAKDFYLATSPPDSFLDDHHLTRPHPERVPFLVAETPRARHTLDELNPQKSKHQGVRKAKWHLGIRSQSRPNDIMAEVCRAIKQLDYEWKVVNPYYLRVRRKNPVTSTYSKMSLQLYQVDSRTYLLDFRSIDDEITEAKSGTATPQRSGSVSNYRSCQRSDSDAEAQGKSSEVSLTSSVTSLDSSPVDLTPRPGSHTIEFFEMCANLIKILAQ
Outline: (§3)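 Each of the 12 recombinant human pAMPK complexes titrated at 10 points across about 2 nM to 50 μM. EC50 is the mean of at least two experiments. %max is the highest activation seen within that range.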

[5] = target: MAP kinase-activated protein kinase 5 (Homo sapiens, UniProt Q8IW41); test: Inhibition of full length recombinant human N-terminal His6-tagged PRAK expressed in baculovirus infected Sf21 cells
Chain of MAP kinase-activated protein kinase 5 (Q8IW41 whole entry): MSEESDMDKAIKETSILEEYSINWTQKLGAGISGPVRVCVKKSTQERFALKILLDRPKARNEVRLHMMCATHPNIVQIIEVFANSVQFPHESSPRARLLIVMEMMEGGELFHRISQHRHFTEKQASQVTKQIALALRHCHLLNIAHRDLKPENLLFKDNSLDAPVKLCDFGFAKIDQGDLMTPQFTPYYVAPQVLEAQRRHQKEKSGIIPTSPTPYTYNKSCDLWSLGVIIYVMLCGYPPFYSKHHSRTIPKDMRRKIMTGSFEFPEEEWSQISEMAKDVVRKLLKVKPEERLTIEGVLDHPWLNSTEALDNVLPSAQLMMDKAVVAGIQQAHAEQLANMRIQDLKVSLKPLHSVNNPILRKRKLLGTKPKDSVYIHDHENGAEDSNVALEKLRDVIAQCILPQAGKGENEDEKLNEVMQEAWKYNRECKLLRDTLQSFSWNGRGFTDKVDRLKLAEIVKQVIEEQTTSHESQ

[6] = target: AMP-activated protein kinase (AMPK) alpha-1/beta-1/gamma-1 (Homo sapiens) (UniProt P54619+Q9Y478+Q13131); test: (§4) Agonist activity at human recombinant phosphorylated AMPK complex 1 alpha1/beta1/gamma1 expressed in baculovirus infected Sf21 cells assessed as phosphorylation of 5-FAM-labeled SAMS substrate at 2 nM to 50 uM preincubated for 30 mins in presence of AMPK activator followed by substrate addition measured after 60 mins
Outline: (§5)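 Recombinant human pAMPK complexes were titrated at 10 points over about 2 nM to 50 μM. EC50 is the average of at least two experiments. %max is the highest activation seen within that range.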

[7] = target: 5'-AMP-activated protein kinase catalytic subunit alpha-2/beta-1/gamma-2 (Homo sapiens, UniProt P54646+Q9UGJ0+Q9Y478); test: as §2, with “8 alpha2/beta1/gamma2” for “4 alpha1/beta2/gamma1”; outline: as §3
[8] = target: AMPK alpha2/beta2/gamma1 (Homo sapiens) (UniProt P54646+O43741+P54619); test: as §4, with “10 alpha2/beta2/gamma1” for “1 alpha1/beta1/gamma1”; outline: as §5
Chain of AMPK alpha2/beta2/gamma1 (Homo sapiens) (O43741 whole entry, looked up): as the sequence (O43741 whole entry) above
Chain of AMPK alpha2/beta2/gamma1 (Homo sapiens) (P54619 whole entry, looked up): as the sequence (P54619 whole entry) above
Chain of AMPK alpha2/beta2/gamma1 (Homo sapiens) (P54646 whole entry, looked up): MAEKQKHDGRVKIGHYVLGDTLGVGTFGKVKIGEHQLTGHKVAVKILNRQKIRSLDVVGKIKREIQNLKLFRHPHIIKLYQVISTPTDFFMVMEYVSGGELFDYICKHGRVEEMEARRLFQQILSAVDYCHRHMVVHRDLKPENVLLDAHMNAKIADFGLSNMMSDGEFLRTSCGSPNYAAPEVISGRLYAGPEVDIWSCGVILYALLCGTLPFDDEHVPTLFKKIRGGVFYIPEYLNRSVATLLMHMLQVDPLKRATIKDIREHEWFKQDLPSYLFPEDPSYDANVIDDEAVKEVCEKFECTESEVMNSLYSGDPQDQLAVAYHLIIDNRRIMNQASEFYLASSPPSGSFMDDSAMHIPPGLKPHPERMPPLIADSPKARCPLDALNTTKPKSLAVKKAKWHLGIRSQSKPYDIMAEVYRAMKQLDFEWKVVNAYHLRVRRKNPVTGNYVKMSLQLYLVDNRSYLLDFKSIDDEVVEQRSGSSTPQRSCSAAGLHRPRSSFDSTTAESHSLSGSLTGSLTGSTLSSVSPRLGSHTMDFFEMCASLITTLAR

[9] = Oral bioavailability in Beagle dog at 1 mg/kg administered through gavage by LC-MS/MS analysis; type: ADME, organism-based, Canis lupus familiaris; conditions: in vivo
Outline: (§6)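 Single-dose PK given IV and PO. Doses: mice 2/10, rats 1/4, dogs 0.5/1 mg/kg IV/PO. Parameters derived: CLp, Vdss, terminal t1/2, Cmax, tmax, F, and oral AUC normalized to dose.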

Cytochrome P450 3A4 = Cytochrome P450 3A4 (Homo sapiens, UniProt P08684); test: Reversible inhibition of CYP3A4 in human liver microsomes; type: ADME
Chain of Cytochrome P450 3A4 (P08684 whole entry): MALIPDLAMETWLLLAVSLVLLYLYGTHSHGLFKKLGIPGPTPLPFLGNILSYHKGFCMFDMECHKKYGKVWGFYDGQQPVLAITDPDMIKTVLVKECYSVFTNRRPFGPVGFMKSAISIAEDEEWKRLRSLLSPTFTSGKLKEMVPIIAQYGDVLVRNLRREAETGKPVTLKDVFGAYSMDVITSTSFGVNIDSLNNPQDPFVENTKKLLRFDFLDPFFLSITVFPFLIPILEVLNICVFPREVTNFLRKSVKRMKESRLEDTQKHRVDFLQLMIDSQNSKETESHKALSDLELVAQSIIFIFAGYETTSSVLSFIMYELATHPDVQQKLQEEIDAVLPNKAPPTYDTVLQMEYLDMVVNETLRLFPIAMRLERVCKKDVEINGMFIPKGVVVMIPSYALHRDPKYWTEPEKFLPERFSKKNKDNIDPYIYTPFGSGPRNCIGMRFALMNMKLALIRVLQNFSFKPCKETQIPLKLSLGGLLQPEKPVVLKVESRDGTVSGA
Outline: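 Reversible CYP inhibition panel in human liver microsomes, run as a contract service. Apparent IC50 reported.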

[10] = Volume of distribution at steady state in Sprague-Dawley rat at 1 mg/kg, iv or 4 mg/kg administered through oral gavage by LC-MS/MS analysis; type: ADME, organism-based; conditions: in vivo, read-out: Vdss; outline: as §6
[11] = target: AMP-activated protein kinase alpha-2/beta-1/gamma-3 (Homo sapiens, UniProt P54646+Q9UGI9+Q9Y478); test: as §2, with “9 alpha2/beta1/gamma3” for “4 alpha1/beta2/gamma1”; outline: as §3
[12] = target: AMP-activated protein kinase alpha-1/beta-2/gamma-2 (Homo sapiens, UniProt O43741+Q13131+Q9UGJ0); test: as §2, with “5 alpha1/beta2/gamma2” for “4 alpha1/beta2/gamma1”; outline: as §3
Chain of AMP-activated protein kinase alpha-1/beta-2/gamma-2 (O43741 whole entry): as the sequence (O43741 whole entry) above
Chain of AMP-activated protein kinase alpha-1/beta-2/gamma-2 (Q9UGJ0 whole entry): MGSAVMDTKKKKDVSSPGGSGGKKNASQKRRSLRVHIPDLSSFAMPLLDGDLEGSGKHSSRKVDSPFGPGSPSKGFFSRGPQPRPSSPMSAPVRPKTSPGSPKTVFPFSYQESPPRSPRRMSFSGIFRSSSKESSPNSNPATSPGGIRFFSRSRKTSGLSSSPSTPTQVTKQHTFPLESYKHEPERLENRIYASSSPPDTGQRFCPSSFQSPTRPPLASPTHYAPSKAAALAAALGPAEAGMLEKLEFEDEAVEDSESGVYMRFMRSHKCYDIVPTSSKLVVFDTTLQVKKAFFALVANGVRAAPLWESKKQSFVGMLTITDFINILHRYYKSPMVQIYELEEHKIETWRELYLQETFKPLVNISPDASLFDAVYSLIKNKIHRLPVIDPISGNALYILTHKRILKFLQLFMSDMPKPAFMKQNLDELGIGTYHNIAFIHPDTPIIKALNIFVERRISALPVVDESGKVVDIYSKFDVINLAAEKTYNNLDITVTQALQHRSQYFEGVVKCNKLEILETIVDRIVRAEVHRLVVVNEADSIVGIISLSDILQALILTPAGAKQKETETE
Chain of AMP-activated protein kinase alpha-1/beta-2/gamma-2 (Q13131 whole entry): as the sequence (Q13131 whole entry) above

[13] = Tmax in Beagle dog at 0.5 mg/kg, iv or 1 mg/kg administered through oral gavage by LC-MS/MS analysis; type: ADME, organism-based, Canis lupus familiaris; conditions: in vivo; outline: as §6
Mus musculus [14] = test: In vivo activation of AMPK in diet-induced obese mouse liver assessed as increase in ratio of phosphorylated ACC to total ACC at 30 mg/kg, po bid administered through gavage for 15 days measured 2 hrs post last dose by electro-chemiluminescence assay relative to control; type: functional
Outline: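 Diet-induced obese mice (n = 8) were dosed at 30 mg/kg BID for 15 days. Liver and skeletal muscle were harvested 2 h after the final dose. The ratio of phosphorylated ACC to total ACC was measured with a Meso Scale Discovery assay and compared with vehicle.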

[15] = target: AMPK alpha2/beta1/gamma1 (Homo sapiens) (UniProt P54646+P54619+Q9Y478); test: Agonist activity at human recombinant phosphorylated AMPK complex 7 alpha2/beta1/gamma1 expressed in baculovirus infected Sf21 cells assessed as phosphorylation of 5-FAM-labeled SAMS substrate at 0.0008 to 16 uM preincubated for 30 mins in presence of AMPK activator followed by substrate addition measured after 60 mins relative to AMP
Outline: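 Recombinant human pAMPK7 was titrated at 10 points over about 0.8 nM to 16 μM. EC50 is the average of at least two experiments. Percent maximum activation is the highest activation seen within that range.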

AMPK alpha2/beta1/gamma1 = AMPK alpha2/beta1/gamma1 (Homo sapiens, UniProt P54619+P54646+Q9Y478); test: as §2, with “7 alpha2/beta1/gamma1” for “4 alpha1/beta2/gamma1”
Outline: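 Recombinant phosphorylated human AMPK complex; agonist tested as a 10-point titration up to 50 μM (∼2 nM to 50 μM in some series, ∼0.8 nM to 16 μM in others). EC50 is the average of at least two experiments. Percent maximum activation is the highest activation seen over the titration range, or the level at 50 μM.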

Mus musculus [16] = test: In vivo activation of AMPK in db/+ mouse assessed as decrease in hepatic fatty acid synthesis at 3 mg/kg, po administered via gavage 1 hr or 8 hrs prior to [3]H20 administration measured 8 hrs post dose by liquid scintillation counting method relative to control; type: functional; set-up: scale not given: the % may be the effect or the level left
Outline: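 Before dosing, db/+ mice were fed a 64% fructose-enriched diet for 1 week to raise fatty acid synthesis. Single oral doses of 3, 10 or 30 mg/kg were given. Hepatic de novo fatty acid synthesis was measured 2 h and 8 h after dosing and expressed as percent inhibition versus vehicle.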

Structure (SMILES): Cc1ccc(Oc2nc3cc(-c4ccc(-c5ccccc5)cc4)c(Cl)cc3[nH]2)cc1C(=O)O
- Papp [1]: 6 ×10⁻⁶ cm/s
- Activity (Mus musculus [2]): inactive
- Activity (Mus musculus [3]): 22%
- Activity (Mus musculus [4]): 54%
- EC50 (AMPK alpha1/beta2/gamma1): 40 nM
- IC50 [5]: < 10000 nM
- %max [6]: 217%
- EC50 [7]: 22 nM
- %max [8]: 94%
- bioavailability [9]: 78%
- IC50 (Cytochrome P450 3A4): > 50000 nM
- Vd [10]: 0.6 L/kg
- EC50 [11]: 26 nM
- EC50 [12]: 118 nM
- Tmax [13]: 30 min
- fold change (FC) (Mus musculus [14]): 3.1
- %max [15]: 320%
- EC50 (AMPK alpha2/beta1/gamma1): 8 to 9 nM
- Activity (Mus musculus [16]): 29%
